ChEMBL document CHEMBL2016473, “Synthesis of new opioid derivatives with a propellane skeleton and their pharmacology. Part 2: Propellane derivatives with an amide side chain” (Bioorg Med Chem Lett, 2012)

Columns and labels:
[1] = molecular target: Mu-type opioid receptor (Mus musculus, UniProt P42866); assay: Displacement of [3H]DAMGO from mu opioid receptor in mouse whole brain without cerebellum
Outline: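 Competitive binding against [3H]DAMGO as the mu radioligand, on membranes from mouse whole brain with the cerebellum removed. Run in duplicate, with results reported as Ki.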

[2] = molecular target: Delta-type opioid receptor (Mus musculus, UniProt P32300); assay: Displacement of [3H]DPDPE from delta opioid receptor in mouse whole brain without cerebellum
Delta-type opioid receptor, sequence (P32300 whole entry, looked up): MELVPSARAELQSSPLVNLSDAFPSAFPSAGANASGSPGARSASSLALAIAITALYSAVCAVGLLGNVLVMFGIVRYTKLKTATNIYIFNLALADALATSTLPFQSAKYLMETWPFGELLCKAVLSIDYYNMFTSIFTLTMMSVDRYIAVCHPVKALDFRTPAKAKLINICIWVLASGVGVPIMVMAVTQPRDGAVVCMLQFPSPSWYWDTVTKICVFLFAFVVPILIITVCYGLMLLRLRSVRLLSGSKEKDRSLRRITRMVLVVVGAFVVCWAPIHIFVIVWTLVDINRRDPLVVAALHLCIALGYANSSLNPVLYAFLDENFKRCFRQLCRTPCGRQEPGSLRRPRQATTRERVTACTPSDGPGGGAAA
Outline: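 Competitive binding against [3H]DPDPE as the delta radioligand, on membranes from mouse whole brain with the cerebellum removed. Run in duplicate, with results reported as Ki.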

[3] = molecular target: Kappa-type opioid receptor (Cavia porcellus, UniProt P41144); assay: Displacement of [3H]U69593 from kappa opioid receptor in guinea pig cerebellum
Kappa-type opioid receptor, sequence (P41144 whole entry): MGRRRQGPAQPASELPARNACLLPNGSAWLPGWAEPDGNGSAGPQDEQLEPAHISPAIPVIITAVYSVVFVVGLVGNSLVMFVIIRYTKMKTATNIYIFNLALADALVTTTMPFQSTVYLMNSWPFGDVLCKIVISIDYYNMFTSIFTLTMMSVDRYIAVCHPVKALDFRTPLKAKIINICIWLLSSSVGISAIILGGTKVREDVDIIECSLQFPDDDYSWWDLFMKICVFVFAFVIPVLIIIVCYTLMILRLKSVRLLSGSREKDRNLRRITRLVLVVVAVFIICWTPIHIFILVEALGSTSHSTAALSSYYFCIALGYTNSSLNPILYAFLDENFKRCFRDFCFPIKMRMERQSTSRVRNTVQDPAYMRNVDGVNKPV
Outline: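 Competitive binding against [3H]U-69,593 as the kappa radioligand, on guinea pig cerebellum membranes. Run in duplicate, with results reported as Ki.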

[4] = Selectivity ratio of Ki for mouse delta opioid receptor to Ki for guinea pig kappa opioid receptor
[5] = Selectivity ratio of Ki for mouse mu opioid receptor to Ki for guinea pig kappa opioid receptor

Mu-type opioid receptor, sequence (P42866 whole entry): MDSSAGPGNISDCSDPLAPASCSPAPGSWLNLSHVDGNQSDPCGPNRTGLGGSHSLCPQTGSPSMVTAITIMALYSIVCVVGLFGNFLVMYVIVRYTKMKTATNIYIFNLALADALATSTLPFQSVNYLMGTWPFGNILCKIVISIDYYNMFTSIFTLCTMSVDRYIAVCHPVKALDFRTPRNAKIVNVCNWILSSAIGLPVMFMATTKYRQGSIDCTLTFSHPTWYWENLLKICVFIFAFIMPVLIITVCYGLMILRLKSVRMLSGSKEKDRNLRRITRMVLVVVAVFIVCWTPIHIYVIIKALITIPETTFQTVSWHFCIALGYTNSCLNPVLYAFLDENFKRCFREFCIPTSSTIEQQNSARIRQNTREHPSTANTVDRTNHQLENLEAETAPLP

| SMILES | Ki [1] [nM] | Ki [2] [nM] | Ki [3] [nM] | Ratio Ki [4] | Ratio Ki [5] |
| --- | --- | --- | --- | --- | --- |
| O=C(Nc1ccccc1)C1=CCC23CCN(CC4CC4)CC2(C1)Cc1ccc(O)cc13 (stereo not given) | 12.4 | 192 | 46.7 | 4.11 | 0.27 |
| O=C(NCCc1ccccc1)[C@@H]1CCC23CCN(CC4CC4)CC2(Cc2ccc(O)cc23)C1 (stereo not given in full) | 54.1 | > 1000 | 169 | – | 0.32 |
| O=C(NCc1ccccc1)[C@H]1CCC23CCN(CC4CC4)CC2(Cc2ccc(O)cc23)C1 (stereo not given in full) | 112 | > 1000 | > 1000 | – | – |
| O=C(Nc1ccccc1)[C@H]1CCC23CCN(CC4CC4)CC2(Cc2ccc(O)cc23)C1 (stereo not given in full) | 80.8 | 207 | 108 | 1.92 | 0.75 |
| CN(C(=O)CCc1ccccc1)[C@H]1CCC23Cc4ccc(O)cc4C2(CCN(CC2CC2)C3)C1 (stereo not given in full) | 1.23 | 44.3 | 7.1 | 6.24 | 0.17 |
| O=C(Nc1ccccc1)[C@@H]1CCC23CCN(CC4CC4)CC2(Cc2ccc(O)cc23)C1 (stereo not given in full) | 79.7 | 282 | 13.4 | 21 | 5.95 |
| O=C(NCCc1ccccc1)C1=CCC23CCN(CC4CC4)CC2(C1)Cc1ccc(O)cc13 (stereo not given) | 35.9 | 412 | 253 | 1.63 | 0.14 |
| O=C(NCc1ccccc1)C1=CCC23CCN(CC4CC4)CC2(C1)Cc1ccc(O)cc13 (stereo not given) | 33.9 | 298 | 72.7 | 4.1 | 0.47 |
| O=C(NCc1ccccc1)[C@@H]1CCC23CCN(CC4CC4)CC2(Cc2ccc(O)cc23)C1 (stereo not given in full) | 106 | > 1000 | 19.2 | – | 5.52 |
| O=C(NCCc1ccccc1)[C@H]1CCC23CCN(CC4CC4)CC2(Cc2ccc(O)cc23)C1 (stereo not given in full) | 453 | > 1000 | 641 | – | 0.71 |
| CN(C(=O)/C=C/c1ccoc1)[C@@H]1CCC23Cc4ccc(O)cc4C2(CCN(CC2CC2)C3)C1 (stereo not given in full) | 12.2 | 121 | 3.43 | 35.3 | 3.56 |
| CN(C(=O)CCc1ccccc1)[C@@H]1CCC23Cc4ccc(O)cc4C2(CCN(CC2CC2)C3)C1 (stereo not given in full) | 31.9 | 65.2 | 16.4 | 3.98 | 1.95 |
| CN(C(=O)/C=C/c1ccoc1)[C@H]1CCC23Cc4ccc(O)cc4C2(CCN(CC2CC2)C3)C1 (stereo not given in full) | 2.2 | 35 | 0.83 | 42.2 | 2.65 |
